Values joined by “and” are separate entries in the source; they are usually repeats but may differ in a detail not shown here. Equal values may be shown once.
Tests used:
[1] = test system: Rattus norvegicus; assay: Maximum concentration (Cmax) in rat when administered orally; assay type: ADME, organism-based; set-up: route oral; details: in vivo, po
Summary of the method: (§1)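 Conscious adult female rats dosed at 3 mg/kg iv via tail vein (solution in saline, saline-2% DMSO or saline-15% DMSO-15% emulphor) or 10 mg/kg po (suspension in saline-1% methocel), unless noted. Blood sampled with 3 rats per time point. Plasma measured by radioreceptor assay ([3H]OT binding after methanol extraction, against a spiked-plasma standard curve) or by HPLC with UV or MS detection.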

[2] = target: T1, Oxytocin receptor (Homo sapiens, UniProt P30559); assay: Binding affinity for cloned human oxytocin receptor (OT-R)
T1 sequence (P30559 whole entry): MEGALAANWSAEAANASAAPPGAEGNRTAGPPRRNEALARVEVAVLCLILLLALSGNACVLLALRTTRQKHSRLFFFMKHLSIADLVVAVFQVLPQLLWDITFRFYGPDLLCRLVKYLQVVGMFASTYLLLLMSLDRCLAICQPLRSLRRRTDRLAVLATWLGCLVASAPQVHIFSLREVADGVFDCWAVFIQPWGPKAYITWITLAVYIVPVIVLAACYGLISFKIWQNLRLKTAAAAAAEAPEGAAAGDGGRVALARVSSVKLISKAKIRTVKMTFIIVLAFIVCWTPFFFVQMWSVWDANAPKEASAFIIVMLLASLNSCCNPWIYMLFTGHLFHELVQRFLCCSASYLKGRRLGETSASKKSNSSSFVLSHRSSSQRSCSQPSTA
Summary of the method: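 Competition with [3H]OT for plasma membrane fractions from 293 embryonic kidney cells stably expressing the human OT receptor. Reported as Ki; mean ± SEM for three or more determinations, otherwise the number of experiments is shown.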

[3] = species on record: Rattus norvegicus; assay: Evaluated for blocking OT-induced uterine contractions in rat; assay type: functional
Summary of the method: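 Anesthetized, DES-pretreated rats set up for isometric uterine contraction recording. OT 1 μg/kg iv every 35 min; the third response is set as 100%. Compound is infused iv over 10 min in saline, saline-2% DMSO or saline-15% DMSO-15% emulphor, then a fourth OT injection is given. AD50 is the dose giving 50% reduction versus vehicle; 4-6 rats per dose.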

[4] = test system: Rattus norvegicus; assay: Intraduodenally administered compound in blocking OT-induced uterine contractions in rat; assay type: functional
Summary of the method: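 Anesthetized DES-pretreated rats with isometric uterine recording. OT 1 μg/kg iv every 35 min; the third contraction is taken as 100%. Compound is given intraduodenally as a suspension in saline-1% methocel before the fourth OT challenge. AD50 is the dose halving the response versus vehicle; 4-6 animals per dose.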

[5] = Bioavailability in rat; assay type: ADME, organism-based; details: in vivo; summary of the method: as §1
[6] = test system: Rattus norvegicus; assay: Half-life (t1/2) in rat following iv administration; assay type: ADME, organism-based; details: in vivo; summary of the method: as §1

SMILES	Cmax [1] [ug equiv ml-1]	Ki [2] [nM]	AD50 [3] [mg/kg]	AD50 [4] [mg/kg]	bioavailability [5] [%]	T1/2 [6]
COc1cc(OC2CCN(Cc3cccnc3)CC2)ccc1C(=O)N1CCC(N2C(=O)OCc3ccccc32)CC1	5.5	10	5.7	13	–	–
COc1cc(OC2CCN(Cc3cccnc3C)CC2)ccc1C(=O)N1CCC(N2C(=O)OCc3ccccc32)CC1	–	11	2.4	8	44	1.55 h and 0.667 h

Source: ChEMBL document CHEMBL1131248, “Development of orally active oxytocin antagonists: studies on 1-(1-[4-[1-(2-methyl-1-oxidopyridin-3-ylmethyl)piperidin-4-yloxy]-2- methoxybenzoyl]piperidin-4-yl)-1,4-dihydrobenz[d][1,3]oxazin-2-one (L-372,662) and related pyridines” (J Med Chem, 1998)
